In ChEMBL document CHEMBL1126013, “Synthesis and evaluation of some water-soluble prodrugs and derivatives of taxol with antitumor activity” (J Med Chem, 1992):

Legend:
Mus musculus [1] = test: Initial average tumor weight was measured in mice induced with human mammary carcinoma at a dose of 10 mg/Kg; format: functional
Procedure, shortened: (§1)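 MX-1 human mammary carcinoma xenograft implanted under the renal capsule in mice. Study run at the National Cancer Institute following NIH Publication No. 84-2635. Tumor weights recorded at the start and at the end. Survivors counted after 11 days. %T/C = (Δ tumor weight treated/Δ tumor weight control) × 100 where the tumor grows, and (Δ tumor weight treated/initial control tumor weight) × 100 where it regresses.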

Mus musculus [2] = test: Final average tumor weight was measured in mice induced with human mammary carcinoma at a dose of 10 mg/Kg; format: functional; procedure, shortened: as §1
B16 [3] = test: Concentration required to inhibit the proliferation of B16 melanoma cells was determined; format: functional, cell-based; conditions: Mus musculus
Mus musculus [4] = test: Final average tumor weight was measured in mice induced with human mammary carcinoma at a dose of 15 mg/Kg; format: functional; procedure, shortened: as §1
Mus musculus [5] = test: Number of survivors after 11 days at a dose of 15 mg/Kg tested in 6 mice; format: functional
Procedure, shortened: (§2)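 MX-1 human mammary carcinoma xenograft implanted under the renal capsule of mice. The study was run at the National Cancer Institute following the procedures of NIH Publication No. 84-2635. Average tumor weight was recorded at the start and end of treatment, and survivors were counted after 11 days. Dosed groups were compared with an untreated control group.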

Mus musculus [6] = test: Tumor growth or regression measured as Percent treated by control at a dose of 4.45 mg/Kg to mice with MX-1 xenograft; CR refers to complete remission or when the tumor is no longer detectable; format: functional, organism-based
Procedure, shortened: (§3)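 Subrenal capsule human mammary carcinoma (MX-1) xenograft in mice, run at the National Cancer Institute by NIH Publication No. 84-2635 procedures. Initial and final average tumor weights recorded, with survivors counted after 11 days. %T/C is (Δ tumor weight treated/Δ tumor weight controls)×100 for growing tumors. For regressing tumors it is (Δ tumor weight treated/initial control tumor weight)×100.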

Mus musculus [7] = test: Final average tumor weight was measured in mice induced with human mammary carcinoma at a dose of 6.67 mg/Kg; format: functional; procedure, shortened: as §1
Mus musculus [8] = test: Tumor growth or regression measured as Percent treated by control at a dose of 6.67 mg/Kg to mice with MX-1 xenograft; CR refers to complete remission or when the tumor is no longer detectable; format: functional, organism-based; procedure, shortened: as §3
Mus musculus [9] = test: Initial average tumor weight was measured in mice induced with human mammary carcinoma at a dose of 15 mg/Kg; format: functional; procedure, shortened: as §1
Mus musculus [10] = test: Initial average tumor weight was measured in mice induced with human mammary carcinoma at a dose of 6.67 mg/Kg; format: functional; procedure, shortened: as §1
B16 [11] = test: Relative effect on B16 melanoma cell proliferation was determined [IC50 (taxol)/IC50 (derivative)]; format: functional, Mus musculus
Mus musculus [12] = test: Number of survivors after 11 days at a dose of 6.67 mg/Kg tested in 5 mice; format: functional; procedure, shortened: as §2
B16 [13] = test: Percentage change in cell number of B16 melanoma cells treated with 10e-5 M dose; format: functional, Mus musculus
Procedure, shortened: (§4)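 B16 melanoma cells exposed to 10⁻⁵ or 10⁻⁶ M compound for 8 h, then rinsed three times with fresh medium. Cells then grown in drug-free medium for 48 h and counted. Result given as percent change relative to the cell number at time zero. Controls are the average of three experiments.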

Mus musculus [14] = test: Final average tumor weight was measured in mice induced with human mammary carcinoma at a dose of 4.45 mg/Kg; format: functional; procedure, shortened: as §1
Mus musculus [15] = test: Number of survivors after 11 days at a dose of 4.45 mg/Kg tested in 5 mice; format: functional; procedure, shortened: as §2
Mus musculus [16] = test: Antitumor activity of taxoland the derivative against mammary carcinoma xenograft in mice; format: functional; procedure, shortened: as §1
Mus musculus [17] = test: Tumor growth or regression measured as Percent treated by control at a dose of 22.4 mg/Kg to mice with MX-1 xenograft; Tox refers to toxicity or when < 65% of the animals survive the test; format: functional, organism-based; procedure, shortened: as §1
Bos taurus = species: Bos taurus; test: Relative effect on microtubular assembly (Tubulin polymerized by derivative/tubulin polymerized by taxol); format: functional
Procedure, shortened: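 Bovine brain tubulin, purified from microtubule-associated proteins by phosphocellulose chromatography, used at 10 μM. Turbidity followed at 350 nm. Polymer pelleted at 200000g, 37 °C, 4 min, depolymerized on ice, and protein measured by Bradford.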

B16 [18] = test: Percentage change in cell number of B16 melanoma cells treated with 10e-6 M dose; format: functional, Mus musculus; procedure, shortened: as §4
Mus musculus [19] = test: Tumor growth or regression measured as Percent treated by control at a dose of 10 mg/Kg to mice with MX-1 xenograft; format: functional; procedure, shortened: as §1
Mus musculus [20] = test: Initial average tumor weight was measured in mice induced with human mammary carcinoma at a dose of 4.45 mg/Kg; format: functional; procedure, shortened: as §1
Mus musculus [21] = test: Tumor growth or regression measured as Percent treated by control at a dose of 15 mg/Kg to mice with MX-1 xenograft; CR refers to complete remission or when the tumor is no longer detectable; format: functional, organism-based; procedure, shortened: as §1
Mus musculus [22] = test: Initial average tumor weight was measured in mice induced with human mammary carcinoma at a dose of 22.4 mg/Kg; format: functional; procedure, shortened: as §1
Mus musculus [23] = test: Number of survivors after 11 days at a dose of 10 mg/Kg tested in 6 mice; format: functional; procedure, shortened: as §2
Mus musculus [24] = test: Number of survivors after 11 days at a dose of 22.4 mg/Kg tested in 6 mice; format: functional; procedure, shortened: as §2
Mus musculus [25] = test: Final average tumor weight was measured in mice induced with human mammary carcinoma at a dose of 22.4 mg/Kg; format: functional; procedure, shortened: as §1
Mus musculus [26] = test: final average tumor weight was measured in mice induced with human mammary carcinoma at a dose of 33 mg/Kg; format: functional; procedure, shortened: as §3
Mus musculus [27] = test: Initial average tumor weight was measured in mice induced with human mammary carcinoma at a dose of 16.5 mg/Kg; format: functional; procedure, shortened: as §1
Mus musculus [28] = test: Initial average tumor weight was measured in mice induced with human mammary carcinoma at a dose of 33 mg/Kg; format: functional; procedure, shortened: as §1
Mus musculus [29] = test: Final average tumor weight was measured in mice induced with human mammary carcinoma at a dose of 8.25 mg/Kg; format: functional; procedure, shortened: as §1
Mus musculus [30] = test: Tumor growth or regression measured as Percent treated by control at a dose of 16.5 mg/Kg to mice with MX-1 xenograft; format: functional; procedure, shortened: as §1
Mus musculus [31] = test: Number of survivors after 11 days at a dose of 4.13 mg/Kg tested in 5 mice; format: functional; procedure, shortened: as §2
Mus musculus [32] = test: Final average tumor weight was measured in mice induced with human mammary carcinoma at a dose of 16.5 mg/Kg; format: functional; procedure, shortened: as §1
Mus musculus [33] = test: Number of survivors after 11 days at a dose of 8.25 mg/Kg tested in 4 mice; format: functional; procedure, shortened: as §2
Mus musculus [34] = test: Final average tumor weight was measured in mice induced with human mammary carcinoma at a dose of 4.13 mg/Kg; format: functional; procedure, shortened: as §1
Mus musculus [35] = test: Tumor growth or regression measured as Percent treated by control at a dose of 4.13 mg/Kg to mice with MX-1 xenograft; format: functional; procedure, shortened: as §3
Mus musculus [36] = test: Initial average tumor weight was measured in mice induced with human mammary carcinoma at a dose of 8.25 mg/Kg; format: functional; procedure, shortened: as §1
Mus musculus [37] = test: Number of survivors after 11 days at a dose of 16.5 mg/Kg tested in 4 mice; format: functional; procedure, shortened: as §2
Mus musculus [38] = test: Initial average tumor weight was measured in mice induced with human mammary carcinoma at a dose of 4.13 mg/Kg; format: functional; procedure, shortened: as §1
Mus musculus [39] = test: Tumor growth or regression measured as Percent treated by control at a dose of 33 mg/Kg to mice with MX-1 xenograft; CR refers to complete remission or when the tumor is no longer detectable; format: functional, organism-based; procedure, shortened: as §1
Mus musculus [40] = test: Number of survivors after 11 days at a dose of 33 mg/Kg tested in 5 mice; format: functional; procedure, shortened: as §2
Mus musculus [41] = test: Tumor growth or regression measured as Percent treated by control at a dose of 8.25 mg/Kg to mice with MX-1 xenograft; format: functional; procedure, shortened: as §3
[42] = Solubility in water; format: physicochemical; conditions: read-out: S

In the case of `CC(=O)O[C@H]1C(=O)[C@@]2(C)[C@H]([C@H](OC(=O)c3ccccc3)[C@]3(O)C[C@H](OC(=O)[C@H](O)[C@@H](NC(=O)c4ccccc4)c4ccccc4)C(C)=C1C3(C)C)[C@]1(OC(C)=O)CO[C@@H]1C[C@@H]2O` [PACLITAXEL], the “Initial average tumor weight” value (Mus musculus [1]) is reported as 0.58 mg, the “Final average tumor weight” value (Mus musculus [2]) is reported as 0.09 mg and the IC50 (B16 [3]) is reported as 19 nM. For the same molecule, the “Final average tumor weight” value (Mus musculus [4]) was 0 mg, the No. of survivors (Mus musculus [5]) was 6 and the T/C (Mus musculus [6]) was “Complete remission”. For the same molecule, the “Final average tumor weight” value (Mus musculus [7]) was 0 mg, the T/C (Mus musculus [8]) was “Complete remission” and the “Initial average tumor weight” value (Mus musculus [9]) was 0.81 mg. For the same molecule, the “Initial average tumor weight” value (Mus musculus [10]) was 0.74 mg, the Relative effect (B16 [11]) was 1 and the No. of survivors (Mus musculus [12]) was 5. For the same molecule, the “Change in cell number” value (B16 [13]) was 75%, the “Final average tumor weight” value (Mus musculus [14]) was 0 mg and the No. of survivors (Mus musculus [15]) was 5. For the same molecule, the Relative antitumor activity (Mus musculus [16]) was 1, the T/C (Mus musculus [17]) was “Toxic” and the Relative effect (Bos taurus) was 1. The “Change in cell number” value (B16 [18]) was 252%, the T/C (Mus musculus [19]) was -84% and the “Initial average tumor weight” value (Mus musculus [20]) was 0.79 mg. The T/C (Mus musculus [21]) was “Complete remission”, the “Initial average tumor weight” value (Mus musculus [22]) was 0.6 mg and the No. of survivors (Mus musculus [23]) was 6. The No. of survivors (Mus musculus [24]) was 3 and the “Final average tumor weight” value (Mus musculus [25]) was 0 mg.
In the case of `CC(=O)O[C@H]1C(=O)[C@]2(C)[C@@H](OC(=O)CN(C)C)C[C@H]3OC[C@@]3(OC(C)=O)[C@H]2[C@H](OC(=O)c2ccccc2)[C@]2(O)C[C@H](OC(=O)[C@H](O)[C@@H](NC(=O)c3ccccc3)c3ccccc3)C(C)=C1C2(C)C.CS(=O)(=O)O`, the “Final average tumor weight” value (Mus musculus [26]) is reported as 0 mg, the “Initial average tumor weight” value (Mus musculus [27]) is reported as 0.59 mg and the IC50 (B16 [3]) is reported as 44 nM. The “Initial average tumor weight” value (Mus musculus [28]) was 0.74 mg, the “Final average tumor weight” value (Mus musculus [29]) was 4.19 mg and the T/C (Mus musculus [30]) was -93%. The No. of survivors (Mus musculus [31]) was 4, the “Final average tumor weight” value (Mus musculus [32]) was 0.04 mg and the No. of survivors (Mus musculus [33]) was 4. The “Final average tumor weight” value (Mus musculus [34]) was 5.66 mg, the Relative effect (B16 [11]) was 0.43 and the “Change in cell number” value (B16 [13]) was -60%. For the same molecule, the T/C (Mus musculus [35]) was 34%, the “Initial average tumor weight” value (Mus musculus [36]) was 0.81 mg and the Relative antitumor activity (Mus musculus [16]) was 3. For the same molecule, the Relative effect (Bos taurus) was 0.77, the “Change in cell number” value (B16 [18]) was 222% and the No. of survivors (Mus musculus [37]) was 3. The “Initial average tumor weight” value (Mus musculus [38]) was 0.74 mg, the T/C (Mus musculus [39]) was “Complete remission” and the No. of survivors (Mus musculus [40]) was 4. The T/C (Mus musculus [41]) was 23% and the solubility [42] was > 1870 µM.
